The compounds below were run against Epidermal growth factor receptor (Homo sapiens, UniProt P00533) (assay: Inhibition of in vitro activity of EGFr enzyme from A431 cells in presence of 5 uM ATP).
Chain of Epidermal growth factor receptor (P00533 whole entry): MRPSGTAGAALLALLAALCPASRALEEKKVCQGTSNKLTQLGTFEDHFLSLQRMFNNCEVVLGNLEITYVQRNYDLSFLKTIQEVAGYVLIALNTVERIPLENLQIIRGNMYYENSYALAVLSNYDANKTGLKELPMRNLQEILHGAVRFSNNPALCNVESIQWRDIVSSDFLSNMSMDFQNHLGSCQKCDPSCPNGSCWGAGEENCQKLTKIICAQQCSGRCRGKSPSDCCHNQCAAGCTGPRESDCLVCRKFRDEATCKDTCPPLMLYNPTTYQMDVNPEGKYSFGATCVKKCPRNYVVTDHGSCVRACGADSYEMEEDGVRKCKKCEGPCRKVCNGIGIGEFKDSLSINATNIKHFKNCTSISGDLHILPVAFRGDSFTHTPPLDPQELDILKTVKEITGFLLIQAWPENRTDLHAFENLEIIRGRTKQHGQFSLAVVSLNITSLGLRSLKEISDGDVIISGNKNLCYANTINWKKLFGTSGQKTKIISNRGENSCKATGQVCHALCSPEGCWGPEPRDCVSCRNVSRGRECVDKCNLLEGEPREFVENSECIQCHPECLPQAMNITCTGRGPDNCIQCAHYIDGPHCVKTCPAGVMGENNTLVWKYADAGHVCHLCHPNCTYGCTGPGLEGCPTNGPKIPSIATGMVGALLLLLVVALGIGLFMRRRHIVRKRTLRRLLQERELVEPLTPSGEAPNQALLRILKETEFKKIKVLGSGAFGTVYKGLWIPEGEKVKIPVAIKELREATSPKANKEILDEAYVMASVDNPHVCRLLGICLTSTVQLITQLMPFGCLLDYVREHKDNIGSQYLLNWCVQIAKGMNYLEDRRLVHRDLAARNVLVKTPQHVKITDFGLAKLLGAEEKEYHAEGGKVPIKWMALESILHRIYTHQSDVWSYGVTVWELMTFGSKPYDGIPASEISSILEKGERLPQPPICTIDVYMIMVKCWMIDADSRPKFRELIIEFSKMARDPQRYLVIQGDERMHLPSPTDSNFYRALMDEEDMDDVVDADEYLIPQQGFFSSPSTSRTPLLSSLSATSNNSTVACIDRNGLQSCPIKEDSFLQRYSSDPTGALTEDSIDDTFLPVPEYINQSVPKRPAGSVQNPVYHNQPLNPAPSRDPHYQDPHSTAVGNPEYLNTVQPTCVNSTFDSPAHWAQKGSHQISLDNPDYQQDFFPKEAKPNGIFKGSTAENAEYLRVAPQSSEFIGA
Format: cell-based, A-431
Outline: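 EGFr from human A431 shed membrane vesicles, solubilised in 4% Triton X-100/10% glycerol; 10 μg vesicle protein. Buffer 20 mM HEPES pH 7.4, 15 mM MgCl2, 4 mM MnCl2, 0.02% BSA, 5 μM [32P]ATP, 25 μg Glu:Ala:Tyr (6:3:1) copolymer, 250 ng EGF. 10 min at room temperature; TCA/pyrophosphate quench, filter wash, scintillation counting; autophosphorylation controls included.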
With `Nc1ccc(-c2cc(=O)c3cc(O)cc(N)c3o2)cc1` the IC50 was > 100 µM. In the case of `Nc1ccc(-c2cc(=O)c3cc(N)cc(N)c3o2)cc1`, the IC50 is reported as > 100 µM. For `Nc1ccc(-c2cc(=O)c3cc(N)ccc3o2)cc1`, the IC50 was 8.7 µM. `COc1cc(N)c2oc(-c3cccc(N)c3)cc(=O)c2c1` was tested, and the IC50 was > 100 µM. In the case of `Nc1ccc(-c2cc(=O)c3ccc(O)c(N)c3o2)cc1`, the IC50 is reported as > 100 µM. In the case of `Nc1ccc(-c2cc(=O)c3c(O)ccc(N)c3o2)cc1`, the IC50 is reported as > 100 µM. With `Nc1ccc(-c2cc(=O)c3c(N)c(O)c(N)cc3o2)cc1` the IC50 was > 100 µM. `Nc1cccc(-c2cc(=O)c3cc(N)c(O)cc3o2)c1` was tested, and the IC50 was > 100 µM. For `Nc1cccc(-c2cc(=O)c3cc(N)ccc3o2)c1`, the IC50 was > 100 µM. With `COc1ccc(N)c2oc(-c3ccc(N)cc3)cc(=O)c12` the IC50 was > 100 µM. In the case of `Nc1ccc(-c2cc(=O)c3cc(N)c(O)c(N)c3o2)cc1`, the IC50 is reported as > 100 µM. In the case of `Nc1ccc(-c2cc(=O)c3c(O)c(N)ccc3o2)cc1`, the IC50 is reported as > 100 µM. With `COc1cc(N)c2oc(-c3ccc(N)cc3)cc(=O)c2c1` the IC50 was > 100 µM. In the case of `Nc1ccc(-c2cc(=O)c3cccc(N)c3o2)cc1`, the IC50 is reported as > 100 µM. With `Nc1cccc(-c2cc(=O)c3c(N)c(O)c(N)cc3o2)c1` the IC50 was 7.8 µM. `Nc1ccc(-c2cc(=O)c3cc(N)c(O)cc3o2)cc1` showed an IC50 of 14.1 µM.

The compounds below were run against Tyrosine-protein kinase Lck (Bos taurus) (assay: In vitro inhibition of protein-tyrosine activity of p56lck enzyme in presence of 50 uM ATP).
Work on `Nc1ccc(-c2cc(=O)c3cc(O)cc(N)c3o2)cc1` yielded an IC50 of 117 µM. `Nc1ccc(-c2cc(=O)c3cc(N)cc(N)c3o2)cc1` showed an IC50 of 106 µM. `Nc1ccc(-c2cc(=O)c3cc(N)ccc3o2)cc1` gave an IC50 of 103 µM. `O=c1cc(-c2ccc([N+](=O)[O-])cc2)oc2cc(O)c([N+](=O)[O-])cc12` was tested, and the IC50 was > 2000 µM. With `Nc1ccc(-c2cc(=O)c3ccc(O)c(N)c3o2)cc1` the IC50 was 328 µM. With `Nc1ccc(-c2cc(=O)c3c(O)ccc(N)c3o2)cc1` the IC50 was 326 µM. `Nc1ccc(-c2cc(=O)c3c(N)c(O)c(N)cc3o2)cc1` was tested, and the IC50 was 18 µM. `COc1cc([N+](=O)[O-])c2oc(-c3ccc([N+](=O)[O-])cc3)cc(=O)c2c1` was tested, and the IC50 was > 2000 µM. `Nc1cccc(-c2cc(=O)c3cc(N)c(O)cc3o2)c1` showed an IC50 of 502 µM. Work on `Nc1cccc(-c2cc(=O)c3cc(N)ccc3o2)c1` yielded an IC50 of 200 µM. With `O=c1cc(-c2ccc([N+](=O)[O-])cc2)oc2c([N+](=O)[O-])cc(O)cc12` the IC50 was > 2000 µM. `Nc1ccc(-c2cc(=O)c3cc(N)c(O)c(N)c3o2)cc1` gave an IC50 of 754 µM. For `COc1ccc([N+](=O)[O-])c2oc(-c3ccc([N+](=O)[O-])cc3)cc(=O)c12`, the IC50 was > 2000 µM. Compound `Nc1ccc(-c2cc(=O)c3c(O)c(N)ccc3o2)cc1` has an IC50 of 223 µM. For `O=c1cc(-c2ccc([N+](=O)[O-])cc2)oc2ccc([N+](=O)[O-])c(O)c12`, the IC50 was > 2000 µM. Compound `COc1cc(N)c2oc(-c3ccc(N)cc3)cc(=O)c2c1` has an IC50 of 382 µM. `Nc1ccc(-c2cc(=O)c3cccc(N)c3o2)cc1` showed an IC50 of 123 µM. With `O=c1cc(-c2ccc([N+](=O)[O-])cc2)oc2c([N+](=O)[O-])c(O)ccc12` the IC50 was 1880 µM. In the case of `O=c1cc(-c2ccc([N+](=O)[O-])cc2)oc2c([N+](=O)[O-])ccc(O)c12`, the IC50 is reported as > 2000 µM. `Nc1cccc(-c2cc(=O)c3c(N)c(O)c(N)cc3o2)c1` was tested, and the IC50 was 46 µM. `O=c1cc(-c2ccc([N+](=O)[O-])cc2)oc2c([N+](=O)[O-])cccc12` was tested, and the IC50 was > 2000 µM. In the case of `Nc1ccc(-c2cc(=O)c3cc(N)c(O)cc3o2)cc1`, the IC50 is reported as 141 µM. With `O=c1cc(-c2ccc([N+](=O)[O-])cc2)oc2ccc([N+](=O)[O-])cc12` the IC50 was > 2000 µM.

Reference: ChEMBL document CHEMBL1127357, “Synthesis and biochemical evaluation of a series of aminoflavones as potential inhibitors of protein-tyrosine kinases p56lck, EGFr, and p60v-src” (J Med Chem, 1994)
